In the library only some 3.7% were active in any assay of this set; here they are far more common.
hERG protect: hERG rescue from dofetilide block, primary screen, cell-based, CHO-hERG, FluxOR thallium flux, dofetilide IC70; dofetilide IC70 present; 310,000 compounds, 0.51% hits; activation (rescue from dofetilide block), less the hit threshold, % at 10 µM;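 active means activation above the mean of controls blocked by dofetilide plus 5 SD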;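 further: thallium influx through hERG after potassium depolarization seen as dye fluorescence rise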
KCNQ1 pot: potentiators or activators of KCNQ1 channel, primary screen, cell-based, thallium flux, high-throughput; B-score at 10 µM; Potassium voltage-gated channel subfamily KQT member 1 (Homo sapiens), P51787; CHO-K1 KCNQ1, thallium flux FluxOR fluorescence; active compounds read high; 310,000 compounds, 0.35% hits; AID 2648, 2010;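 active means fluorescence ratio B-score, a plate-corrected score, at least three library SD, with initial intensity B-score within 5 SD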
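Assay system: CHO-K1 cells stably expressing KCNQ1. Medium: assay buffer for compound exposure, DMSO matched across wells. Timing: 37 °C overnight plating, 90-min dark dye load, 20-min compound pretreatment. Signal: kinetic FluxOR fluorescence, 10 s baseline plus 110 s post-stimulus.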
KCNQ1 block: inhibitors of human KCNQ1 channel, primary screen, cell-based, thallium flux, high-throughput | CHO-K1 KCNQ1, FluxOR thallium flux fluorescence; active compounds read high | 310,000 compounds, 1.3% hits | B-score at 10 µM | Potassium voltage-gated channel subfamily KQT member 1 (Homo sapiens), P51787;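 active means compounds whose thallium flux B-score, printed positive for inhibition, exceeds three library SD while starting fluorescence stays within three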;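 further: channel opened by potassium depolarization with thallium stimulus after 20 min compound exposure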
Kir21 block: inhibitors of mouse Kir2.1 inward-rectifier potassium channel | Inward rectifier potassium channel 2 (Mus musculus), P35561 | HEK293-Kir2.1, FluxOR thallium flux fluorescence; active compounds read low | B-score at 10 µM | 310,000 compounds, 0.85% hits | AID 1672, 2009;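 active means fluorescence ratio B-score at or below minus 3 SD of library scores, with starting-brightness B-score within 2 SD, cut at about -4.2 in these data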;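 further: channel flux triggered by added potassium and thallium sulfate stimulus; B-score of peak minus minimum fluorescence over baseline after thallium stimulus; more negative B-score means stronger Kir2.1 block with less thallium influx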
Target sequence (P35561 whole entry, looked up): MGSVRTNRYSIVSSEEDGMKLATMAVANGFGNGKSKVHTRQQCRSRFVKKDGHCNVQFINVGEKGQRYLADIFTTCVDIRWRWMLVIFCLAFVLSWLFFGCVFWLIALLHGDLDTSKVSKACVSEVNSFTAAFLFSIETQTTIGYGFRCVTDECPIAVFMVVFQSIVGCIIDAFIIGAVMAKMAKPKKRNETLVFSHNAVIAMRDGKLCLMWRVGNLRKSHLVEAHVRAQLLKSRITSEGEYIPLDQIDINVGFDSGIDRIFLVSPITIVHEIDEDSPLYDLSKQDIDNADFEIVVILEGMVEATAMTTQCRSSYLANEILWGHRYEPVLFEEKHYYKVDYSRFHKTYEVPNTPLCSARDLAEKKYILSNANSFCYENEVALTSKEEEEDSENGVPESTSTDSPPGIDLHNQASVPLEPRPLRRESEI
KCNK3 inh: human KCNK3 channel inhibitors, primary screen, CHO cells, FluxOR thallium flux, B-score. FluxOR fluorescence; active compounds read low. B-score at 10 µM. 340,000 compounds, 0.84% hits. AID 602410, 2012;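 active means B-score under library mean minus 4 SD, starting fluorescence ratio at most library mean plus 5 SD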;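 further: more negative B-score means stronger inhibition of thallium flux through KCNK3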
KCNK9 block: KCNK9 potassium channel inhibitors, primary screen, HEK293 cells, thallium flux. 310,000 compounds, 1.2% hits. Potassium channel subfamily K member 9 (Homo sapiens), Q9NPC2. AID 488922, 2010. B-score at 10 µM. FluxOR thallium flux fluorescence; active compounds read low;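 active means ratio B-score over 3 SD below the library mean, with starting fluorescence within 5 SD of its mean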;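 further: negative B-score means less thallium flux so channel inhibition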
Numbers without * were called inactive; i = inactive; . = no result given.

SMILES	hERG protect	KCNQ1 pot	KCNQ1 block	Kir21 block	KCNK3 inh	KCNK9 block
COC(=O)c1ccc2c(c1)C(C)(C)C(/C=C/c1ccc(O)cc1)=[N+]2C	-39	i	i	-11	i	i
O=S1(=O)N=C(N(CCO)/N=C/c2ccc(Br)cc2)c2ccccc21	-6	i	i	-0.27	i	i
COc1ccc(C[C@H]2CN3C(=NC[C@@H]3Cc3ccccc3)N2CCNC(=O)CCC2CCCCC2)cc1	-28	i	i	-11*	i	i
Cc1nc2ccc(OC(=O)c3ccccc3)cc2s1	-16	i	i	-4.8*	i	i
COc1ccc2oc(C(=O)N(Cc3ccco3)Cc3cccs3)c(C)c2c1	-17	i	9*	-2.3	i	i
CC(C)OCc1ccc(C(=O)N2CCN(CC(=O)N3CCCC3)CC2)cc1	.	.	.	.	i	.
O=C(N/N=C/c1c(O)ccc2ccccc12)c1ccc(Br)o1	-15	i	6*	0.55	i	i
NS(=O)(=O)c1ccc(CCNC(=O)c2ccc(C#CC3(O)CCCCC3)cc2)cc1	-19	i	i	-0.82	i	i
CCn1c(O)c(N=NC(=O)CNc2cccc(C)c2)c2ccccc21	2	i	i	-2	i	i
Cc1ccc2nsnc2c1S(=O)(=O)N1CCN(C)CC1	-1	i	i	-0.32	i	i
COc1ccccc1NC(=O)CSCC(=O)N1c2ccccc2CCc2ccccc21	-10	i	i	-0.69	i	-7.1*
O=C(C[C@H]1C/C=C\CC[C@H](Cc2ccc(F)cc2)C(=O)OC[C@H]2CCCN2C1=O)N[C@@H](CO)Cc1ccccc1	.	.	.	.	i	.
Cc1ccc(C(=O)Nc2nc3ccccc3c(=O)s2)cc1	23*	35*	i	-2.4	i	i
CN1CCC(Oc2ccc(Sc3ccccc3)cc2)CC1	-13	i	i	-7.5*	i	i
COc1ccccc1N1CCN(C(=S)Nc2ccc(F)cc2)CC1	0	i	i	-0.18	i	i
Cc1ccc(N(CC2CO2)S(=O)(=O)c2ccc([N+](=O)[O-])cc2)cc1 (configuration not stated)	-1	i	i	-4.3*	i	i
Cc1ccc(-c2cn(-c3ccccc3)c(SCC(N)=O)n2)cc1C	-7	i	i	0.8	i	i
CCn1c(CSc2nnc(-c3ccoc3C)n2C)nc2cc(S(=O)(=O)N(C)C)ccc21	32*	i	i	0.11	i	i
Cc1cc(Cl)n2c(nc3ccccc32)c1C#N	-30	i	6*	-1.5	i	i
CCN(CC)c1ccc(C=Nc2ccccc2C)c(O)c1	-9	i	i	1	i	i
Cc1cc(C)c(C)c(S(=O)(=O)N2CCN(c3ncnc4ccccc34)CC2)c1C	.	.	.	.	-10*	.
Cc1ccc(-c2nnc(CSc3nnc(COc4ccccc4)n3-c3ccccc3)o2)cc1	-16	i	i	-2.2	i	i
CCCN(CC(=O)Nc1ccccc1C)C(=O)c1ccc(N2CCCCCC2)c([N+](=O)[O-])c1	-4	i	i	0.97	i	i
CCN(C(=O)COC(=O)CSc1ccccc1)c1c(N)n(Cc2ccccc2)c(=O)[nH]c1=O	-7	i	i	1.9	i	i
OCCN1CCN(CC#CCC(c2ccccc2)c2ccccc2)CC1	-4	i	i	-5.7*	i	i
SMILES	hERG protect	KCNQ1 pot	KCNQ1 block	Kir21 block	KCNK3 inh	KCNK9 block
COc1cc(C2C(C#N)=C(N)Oc3cc(O)ccc32)cc2c1OCO2 (configuration not stated)	-10	i	i	-1.9	i	i
COC(=O)c1cc(NC(=O)c2cc(-c3ccc(Cl)cc3)oc2C(F)(F)F)ccc1N1CCOCC1	-13	i	7*	0.98	i	i
CC(=O)c1cc2c(cc1NS(=O)(=O)c1ccc3c(c1)OCCO3)OCO2	5.1*	i	i	1.7	i	i
COC1OC(COCc2ccccc2)C(N)C(OCc2ccccc2)C1OCc1ccccc1 (configuration not stated)	.	.	.	.	i	.
CC(C)=CCc1c(O)cc2c(=O)c3ccc(O)cc3oc2c1O	-11	i	i	0.22	i	-12*
CCc1ccc(NC(=S)N(Cc2cccnc2)Cc2ccco2)cc1	6.0*	i	i	-0.22	i	i
COc1nc(Nc2ccc([N+](=O)[O-])cc2)nc(NC2CCCCC2)n1	-7	i	i	0.93	i	-7.1*
C=CCSC1=C(C#N)C(c2ccccc2Cl)C(C(=O)c2cccs2)C(O)(C(F)(F)F)N1 (configuration not stated)	-12	i	10*	-1.7	i	i
CN(C)CCN=Cc1c(O)n(Cc2ccccc2)c(=O)c2ccccc12	-9	i	i	-3	i	i
COC(=O)C1SCCN1S(=O)(=O)c1ccc(Cl)cc1 (configuration not stated)	-8	i	i	0.86	i	i
Cc1nc(C)c(-c2ccc(SCc3ccccc3C)nn2)s1	-6	i	i	-1.4	i	-7.9*
CC(C)C[C@H](NC(=O)N1CCn2c1nc1ccccc12)C(=O)N[C@@H](C(=O)O)c1ccccc1	-7	i	i	-0.32	i	i
CC(=O)Nc1ccccc1C(=O)C(=O)Nc1ccc(Cl)cc1	8.2*	i	i	0.83	i	i
Cc1cc(NC(=O)COC(=O)c2cc(S(=O)(=O)N(C)C)ccc2Cl)no1	.	.	.	.	i	.
C/C(=N\NC(=O)c1cc2ccccc2cc1O)c1ccc(C)o1	8.9*	26*	i	-0.01	i	i
Cn1ccnc1Sc1cc(NCCCO)c([N+](=O)[O-])c2nonc12	-31	i	6*	-2.8	i	i
CCN1CCN(CCCOc2ccc(-c3ccccc3)cc2)CC1	-16	i	i	-4.7*	.	i
Cc1ccccc1Nc1nc(N)c2ccccc2n1	-4	i	i	-2	i	i
O=C(NC(=S)Nc1cccc(Cl)c1Cl)C1CC1	-1	i	i	0.46	i	i
CCN(C(=O)CCc1nc(-c2ccc(OC)cc2)no1)c1cc(OC)ccc1OC	-8	i	i	-0.78	i	-7.6*
O=[N+]([O-])c1cccc(-c2ccc(/C=N/Nc3nc(N4CCCCC4)nc(N4CCCCC4)n3)o2)c1	-16	i	7*	0.29	i	i
CCCc1nn2c(=O)c(C(c3cccc(Cl)c3)c3c(O)nc4sc(CCC)nn4c3=O)c(O)nc2s1	6.1*	i	i	2	i	i

Screening results as filed in PubChem BioAssay.
